Out of some 220,000 compounds screened, about 630 (0.29%) were called active. For the sample, actives were picked, then their nearest neighbours and some compounds at random. Unmarked numbers belong to inactive results.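 Rule for the calls: active = activation above its plate's cutoff, the mean activation of the plate's test wells plus 3 SD (cut at about 12% in these data); inactive = the rest.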

Chain of Mucolipin-3 (Homo sapiens) (Q8TDD5 whole entry, looked up): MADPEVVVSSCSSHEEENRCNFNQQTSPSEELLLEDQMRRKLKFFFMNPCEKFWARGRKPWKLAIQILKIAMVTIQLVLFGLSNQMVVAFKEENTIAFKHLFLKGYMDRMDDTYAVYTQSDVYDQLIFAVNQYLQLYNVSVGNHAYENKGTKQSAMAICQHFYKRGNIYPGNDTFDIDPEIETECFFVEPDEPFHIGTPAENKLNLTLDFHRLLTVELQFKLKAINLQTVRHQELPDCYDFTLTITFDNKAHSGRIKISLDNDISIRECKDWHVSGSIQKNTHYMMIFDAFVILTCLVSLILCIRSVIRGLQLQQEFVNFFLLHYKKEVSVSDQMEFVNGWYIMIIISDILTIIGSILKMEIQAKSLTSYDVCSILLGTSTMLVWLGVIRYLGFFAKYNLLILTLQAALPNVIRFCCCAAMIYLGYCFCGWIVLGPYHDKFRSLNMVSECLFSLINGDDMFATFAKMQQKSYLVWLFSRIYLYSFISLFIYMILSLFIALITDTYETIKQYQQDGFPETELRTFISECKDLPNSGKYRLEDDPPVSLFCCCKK

The test concerns the target Mucolipin-3 (Homo sapiens) (UniProt Q8TDD5). The test can be described thus: human TRPML3 channel agonists, primary screen, cell-based, HEK293 TRPML3-YFP, Fluo-8 calcium fluorescence, 3 µM (AID 1448). Particulars: at 3 µM, hits give high values, 100% = the carbachol control signal. Summed up:
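Test system – HEK293 line with stable expression of human TRPML3-YFP channel · Control set – carbachol 87 µM final as high control (100%), DMSO as low control (0%) · Signal – Fluo-8 calcium dye fluorescence, ex 470-495, em 515-575 nm · Incubation – 1-h 37 °C dye load, 5-s basal, 120-s post-compound reads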
Consider `Cc1ccc(C(=O)N2CCN(S(=O)(=O)N3CCOCC3)CC2)cc1`, for which the activation was 0.24%.

In the case of `O=C(NNS(=O)(=O)Cc1ccccc1)c1ccc([N+](=O)[O-])cc1`, the activation was 0.34%.

Take `Cc1nn(-c2cc(Cl)ccc2N)c(=O)c2ccccc12`: the activation was 0.26%.

Turning to `COc1ccc(F)cc1S(=O)(=O)N1CCCCC1`, the activation is 0.95%.

As to `CCN(CC)c1ccc2cc(C(=O)O)c(=O)oc2c1`, the activation was 0.92%.

As for `NC(=O)c1ccc(NC(=O)COC(=O)c2c3c(nc4ccccc24)/C(=C\c2ccc4c(c2)OCO4)CCC3)cc1`, the activation was 29.2% (active).

For `COCCNC(=S)N1CCN(C)CC1`, the activation is 0.99%.

For `Cc1ccc(C(NC(=O)N2CCCC2)C(Cl)(Cl)Cl)cc1F` (stereo not drawn), the activation is -0.15%.

Consider `O=C(O)C(c1ccccc1)C1(O)CCCCC1` (stereo not drawn), for which the activation is 1.12%.

In the case of `CC1(C)CCCC2=C1CC1C(=O)N(c3ccccc3)C(=O)C1C2` (stereo not drawn), the activation is 22.9% (active).

Turning to `COc1ccc(NC(=O)Cn2c(=O)n(Cc3ccco3)c(=O)c3ccccc32)cc1`, the activation is 0.61%.

On to `CCOC(=O)CC1C(=O)NCCN1c1nc2c(C)cccn2c(=O)c1/C=C1\SC(=S)N(C(C)CC)C1=O` (stereo not drawn), for which the activation is 11.9% (active).

On to `Cn1c(SCC(=O)c2ccc(F)cc2)nnc1-c1ccccn1`, for which the activation was -0.33%.

Turning to `CCn1c(SCC(=O)Nc2nccs2)nnc1-c1ccco1`, the activation was 0.4%.

As for `CCn1c(Cc2ccccc2)nnc1SCC(=O)Nc1ccccc1`, the activation was -0.27%.

Turning to `CN(Cc1cc2cc(F)ccc2[nH]1)Cc1nc(-c2cnccn2)no1`, the activation was 0.76%.

Consider `Cc1onc(-c2ccccc2)c1C(=O)NNC(=S)NC(=O)c1ccc(F)cc1`, for which the activation is 1.79%.

Take `Cc1ccc(NC(=O)CN(C)CC(=O)Nc2cccc(F)c2)cc1[N+](=O)[O-]`: the activation is 4.13%.

With `CC(=O)c1ccc(-c2ccc(Cn3c(C)nc4cc(N)c(C)nc43)cc2)cc1`, the activation was 0.69%.

On to `Cc1cccn2c(=O)c(/C=C3\SC(=S)N(CC(C)C)C3=O)c(NCCCOC(C)C)nc12`, for which the activation was 0.65%.

Turning to `Cc1cc(C)cc(C(=O)NCC(=O)OCC(=O)N2CCCCC2)c1`, the activation was 0.67%.

Take `COCCNc1cc(NCCOC)c([N+](=O)[O-])cc1[N+](=O)[O-]`: the activation was 0.69%.

Turning to `CCN(C(=O)Cc1nc(N)n[nH]1)C1(C(=O)Nc2ccccc2)CCCCC1`, the activation was -0.28%.

For the molecule `Cc1cccc(C)c1N1CCN(S(=O)(=O)N2CCCCC2)CC1`, the activation is 57.5% (active).

As for `CC(C)N(C(=O)CSc1nc(COc2ccccc2)nc2ccccc12)C(C)C`, the activation is -1.84%.

For `COc1ccccc1N(CC(=O)N1CCCCC1)S(=O)(=O)c1ccccc1`, the activation was 162% (active).

As for `O=C(Nc1ccc(S(=O)(=O)Nc2nccs2)cc1)c1cc(-c2ccncc2)nc2ccccc12`, the activation is 0.93%.

`COCc1[nH][nH]c(=O)c1C=Nc1ccc(F)cc1F`: the activation was 0.21%.

Regarding `N#C/C(=C/c1ccc(-c2ccccc2[N+](=O)[O-])o1)C(=O)NCCN1CCCCC1`, the activation is -0.32%.

For `CN(Cc1nc(-c2cnccn2)no1)Cc1n[nH]c2c1CCCCC2`, the activation is 0.69%.

As for `Cc1ccc(F)cc1NC(=O)N1CCCN(c2ccc(C(F)(F)F)cn2)CC1`, the activation is 2.2%.

For `COc1ccc(C(=O)NC(=S)NNC(=O)c2c(-c3ccccc3)noc2C)cc1`, the activation is 31.2% (active).

With `O=C(NC(Nc1nc2ccc([N+](=O)[O-])cc2s1)(C(F)(F)F)C(F)(F)F)c1ccccc1`, the activation was 13% (active).

For the molecule `Cc1cc(NC(=O)CCC(=O)N(CC(=O)NCC2CCCO2)c2ccccc2C)no1` (stereo not drawn), the activation was -0.47%.

On to `CCC(C)(C)NC(=O)C(c1ccc(O)cc1)N(C(=O)Cn1nnc2ccccc21)c1ccc(NC(C)=O)cc1` (stereo not drawn), for which the activation was 0.14%.

Turning to `O=C(CN1CCN(c2nc(-c3ccccc3)cs2)CC1)NCc1ccc2c(c1)OCO2`, the activation is 0.02%.

With `O=C(Nc1ccc(N2CCN(C(=O)c3ccccc3)CC2)c(Cl)c1)c1ncn[nH]1`, the activation is -0.11%.

Turning to `Cc1nc2sc(C(=O)c3ccccc3)c(N)c2c2c1CCCC2`, the activation was -0.35%.

As for `Cc1cccc(CSc2ccc(-c3cccs3)nn2)c1`, the activation is 0.19%.

For `CC(CC(=O)C1C(C)C=CCC1(C)C)NNC(N)=O` (stereo not drawn), the activation is 0.6%.

For the molecule `COc1cc(N/C=C2\CC(=O)NC(C)=C2C#N)cc(OC)c1OC`, the activation is 0.7%.

For `O=C(CN1CCN(C(=S)NC2CCCC2)CC1)Nc1ccc(Oc2ccccc2)cc1`, the activation was 3.02%.

Consider `COc1ccc(S(=O)(=O)N(C)CC(=O)N2CCCC2)cc1Cl`, for which the activation is 0.85%.

On to `COc1ccc(N(Cc2ccccc2)S(=O)(=O)c2cccc(C(=O)O)c2)cc1`, for which the activation was 0.34%.

Regarding `COc1ccc(-c2cn(-c3ccc(OC)cc3)c(=S)[nH]2)cc1`, the activation was 0.32%.

`CCCN(C(=O)CSc1nnnn1C)c1c(N)n(Cc2ccccc2)c(=O)[nH]c1=O`: the activation is -0.23%.

As to `NNC(=O)c1cccc(COCC(F)(F)C(F)F)c1`, the activation was 0.05%.

Regarding `COc1ccccc1Cn1c(C)nnc1-c1cnn(C)c1N`, the activation was -0.66%.

Turning to `COc1ccc(-c2noc(-c3ccc(C)cc3)n2)cc1`, the activation was 1.08%.

For `COc1ccc(C[C@H]2CN3C(=NC[C@H]3C)N2CCNC(=O)CCC2CCCCC2)cc1`, the activation is 0.4%.

Turning to `S=c1nc(C23CC4CC(CC(C4)C2)C3)nc2sccn12`, the activation is 0.26%.

`O=C(COC(=O)c1ccc(NS(=O)(=O)c2cccs2)cc1O)Nc1ccc(F)cc1`: the activation is 0.82%.

On to `Nc1c(C(=O)c2cccs2)sc2nsc(SCCN3CCCCC3)c12`, for which the activation was 23.1% (active).

Turning to `CC(C)(C)OC(=O)N1CCC(NC(=O)c2[nH]cnc2C(=O)N[C@@H](Cc2ccccc2)C(=O)OCc2ccccc2)CC1`, the activation is 0.25%.

On to `COc1cccc2c(=O)n(CC(=O)N3CCCCCC3)ccc12`, for which the activation was 0.82%.

For `CCOc1cc(/C=C2/C(=N)N3OC(C)=CC3=NC2=O)ccc1OC`, the activation is 0.9%.

With `CC1=CC2=NC(=O)/C(=C/c3coc4ccccc4c3=O)C(=N)N2O1`, the activation was 18.6% (active).

Turning to `CCOC(=O)N1CCN(C(=O)CN(c2ccc(C)c(C)c2)S(=O)(=O)c2ccccc2)CC1`, the activation was 0.07%.
